ChEMBL document CHEMBL5247578, “Effective synthesis of benzimidazoles-imidazo[1,2-a]pyrazine conjugates: A comparative study of mono-and bis-benzimidazoles for antitumor activity” (Eur J Med Chem, 2019)

Legend:
[1] = tested on: HOP-92; assay: Antiproliferative activity against human HOP-92 cells assessed as cell growth inhibition at 10 uM incubated for 48 hrs by sulforhodamine B assay relative to control; format: functional
Outline: (§1)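 NCI-60 one-dose prescreen at 10^-5 M. Cells grown in RPMI 1640 with 5% FBS and 2 mM glutamine, preincubated 24 h, then exposed 48 h at 37 °C. Adherent lines TCA-fixed, SRB-stained, A515 read. Growth percent relative to time-zero and control; negative values mean cell kill.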

[2] = tested on: NCI-H322M; assay: Antiproliferative activity against human NCI-H322M cells assessed as cell growth inhibition at 10 uM incubated for 48 hrs by sulforhodamine B assay relative to control; format: functional
Outline: (§2)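 NCI-60 single-dose screen at 10^-5 M. Cells grown in RPMI 1640 with 5% FBS and 2 mM L-glutamine, plated at 5,000–40,000 cells/well, and preincubated 24 h. Drug (DMSO stock) added and incubated 48 h at 37 °C, 5% CO2. Adherent cells fixed with cold TCA, stained with 0.4% SRB in 1% acetic acid, dye solubilized in 10 mM trizma base, A515 read. Percent growth taken against time-zero and untreated control.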

[3] = tested on: K562; assay: Antiproliferative activity against human K562 cells assessed as cell growth inhibition at 10 uM incubated for 48 hrs by sulforhodamine B assay relative to control; format: functional; outline: as §2
[4] = tested on: Hs-578T; assay: Antiproliferative activity against human Hs-578T cells assessed as cell growth inhibition at 10 uM incubated for 48 hrs by sulforhodamine B assay relative to control; format: functional; outline: as §2
[5] = tested on: LOX IMVI; assay: Antiproliferative activity against human LOX IMVI cells assessed as cell growth inhibition at 10 uM incubated for 48 hrs by sulforhodamine B assay relative to control; format: functional; outline: as §2
[6] = tested on: HOP-62; assay: Antiproliferative activity against human HOP-62 cells assessed as cell growth inhibition at 10 uM incubated for 48 hrs by sulforhodamine B assay relative to control; format: functional; outline: as §1
[7] = tested on: SF-268; assay: Antiproliferative activity against human SF-268 cells assessed as cell growth inhibition at 10 uM incubated for 48 hrs by sulforhodamine B assay relative to control; format: functional; outline: as §2
[8] = tested on: MDA-MB-231; assay: Antiproliferative activity against human MDA-MB-231 cells assessed as cell growth inhibition at 10 uM incubated for 48 hrs by sulforhodamine B assay relative to control; format: functional; outline: as §2
[9] = tested on: UO-31; assay: Antiproliferative activity against human UO-31 cells assessed as cell growth inhibition at 10 uM incubated for 48 hrs by sulforhodamine B assay relative to control; format: functional; outline: as §2
[10] = tested on: Malme-3M; assay: Antiproliferative activity against human Malme-3M cells assessed as cell growth inhibition at 10 uM incubated for 48 hrs by sulforhodamine B assay relative to control; format: functional; outline: as §2
[11] = tested on: SK-MEL-5; assay: Antiproliferative activity against human SK-MEL-5 cells assessed as cell growth inhibition at 10 uM incubated for 48 hrs by sulforhodamine B assay relative to control; format: functional; outline: as §2
[12] = tested on: HL-60; assay: Antiproliferative activity against human HL-60 cells assessed as cell growth inhibition at 10 uM incubated for 48 hrs by sulforhodamine B assay relative to control; format: functional; outline: as §1
[13] = tested on: MDA-MB-468; assay: Antiproliferative activity against human MDA-MB-468 cells assessed as cell growth inhibition at 10 uM incubated for 48 hrs by sulforhodamine B assay relative to control; format: functional; outline: as §2
[14] = tested on: SR; assay: Antiproliferative activity against human SR cells assessed as cell growth inhibition at 10 uM incubated for 48 hrs by sulforhodamine B assay relative to control; format: functional; outline: as §2
[15] = tested on: PC-3; assay: Antiproliferative activity against human PC-3 cells assessed as cell growth inhibition at 10 uM incubated for 48 hrs by sulforhodamine B assay relative to control; format: functional; outline: as §2
[16] = tested on: SF-539; assay: Antiproliferative activity against human SF-539 cells assessed as cell growth inhibition at 10 uM incubated for 48 hrs by sulforhodamine B assay relative to control; format: functional; outline: as §2
[17] = tested on: HCT-116; assay: Antiproliferative activity against human HCT-116 cells assessed as cell growth inhibition at 10 uM incubated for 48 hrs by sulforhodamine B assay relative to control; format: functional; outline: as §1
[18] = tested on: KM12; assay: Antiproliferative activity against human KM12 cells assessed as cell growth inhibition at 10 uM incubated for 48 hrs by sulforhodamine B assay relative to control; format: functional; outline: as §2
[19] = tested on: NCI-H23; assay: Antiproliferative activity against human NCI-H23 cells assessed as cell growth inhibition at 10 uM incubated for 48 hrs by sulforhodamine B assay relative to control; format: functional; outline: as §2
[20] = tested on: RPMI-8226; assay: Antiproliferative activity against human RPMI-8226 cells assessed as cell growth inhibition at 10 uM incubated for 48 hrs by sulforhodamine B assay relative to control; format: functional; outline: as §2
[21] = tested on: NCI-H522; assay: Antiproliferative activity against human NCI-H522 cells assessed as cell growth inhibition at 10 uM incubated for 48 hrs by sulforhodamine B assay relative to control; format: functional; outline: as §2
[22] = tested on: SNB-19; assay: Antiproliferative activity against human SNB-19 cells assessed as cell growth inhibition at 10 uM incubated for 48 hrs by sulforhodamine B assay relative to control; format: functional; outline: as §2
[23] = tested on: MDA-MB-435; assay: Antiproliferative activity against human MDA-MB-435 cells assessed as cell growth inhibition at 10 uM incubated for 48 hrs by sulforhodamine B assay relative to control; format: functional; outline: as §2
[24] = tested on: BT-549; assay: Antiproliferative activity against human BT-549 cells assessed as cell growth inhibition at 10 uM incubated for 48 hrs by sulforhodamine B assay relative to control; format: functional
Outline: (§3)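 Single-dose NCI-60 prescreen at 10^-5 M. Cells in RPMI 1640 with 5% FBS and 2 mM L-glutamine, seeded 5,000–40,000 cells/well with 24 h preincubation, then drug exposure for 48 h at 37 °C under 5% CO2. Growth read by SRB staining of TCA-fixed cells at 515 nm against time-zero and untreated controls. Negative growth values denote cell kill.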

[25] = n-Octanol/phosphate buffer partition coefficient, logP of the compound at pH 7.4 incubated for 85 mins by shake-flask method; format: physicochemical
Outline: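 Octanol–water partition by shake-flask: n-octanol with 0.15 M phosphate buffer pH 7.4 at 10:1 volumes. Buffer-phase absorbance read before mixing, then shaken 50 min and centrifuged at 2500 rpm for 35 min. Buffer absorbance read again; P = (Ai−Af)/Af × Vw/Vo.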

[26] = tested on: T47D; assay: Antiproliferative activity against human T47D cells assessed as cell growth inhibition at 10 uM incubated for 48 hrs by sulforhodamine B assay relative to control; format: functional; outline: as §2
[27] = tested on: NCI-H460; assay: Antiproliferative activity against human NCI-H460 cells assessed as cell growth inhibition at 10 uM incubated for 48 hrs by sulforhodamine B assay relative to control; format: functional; outline: as §2
[28] = tested on: ACHN; assay: Antiproliferative activity against human ACHN cells assessed as cell growth inhibition at 10 uM incubated for 48 hrs by sulforhodamine B assay relative to control; format: functional; outline: as §3
[29] = tested on: OVCAR-8; assay: Antiproliferative activity against human OVCAR-8 cells assessed as cell growth inhibition at 10 uM incubated for 48 hrs by sulforhodamine B assay relative to control; format: functional; outline: as §2
[30] = tested on: MCF7; assay: Antiproliferative activity against human MCF7 cells assessed as cell growth inhibition at 10 uM incubated for 48 hrs by sulforhodamine B assay relative to control; format: functional; outline: as §2
[31] = tested on: MOLT-4; assay: Antiproliferative activity against human MOLT-4 cells assessed as cell growth inhibition at 10 uM incubated for 48 hrs by sulforhodamine B assay relative to control; format: functional; outline: as §2
[32] = tested on: SN12C; assay: Antiproliferative activity against human SN12C cells assessed as cell growth inhibition at 10 uM incubated for 48 hrs by sulforhodamine B assay relative to control; format: functional; outline: as §2
[33] = tested on: M14; assay: Antiproliferative activity against human M14 cells assessed as cell growth inhibition at 10 uM incubated for 48 hrs by sulforhodamine B assay relative to control; format: functional; outline: as §2
[34] = tested on: U-251; assay: Antiproliferative activity against human U-251 cells assessed as cell growth inhibition at 10 uM incubated for 48 hrs by sulforhodamine B assay relative to control; format: functional; outline: as §2
[35] = tested on: HCT-15; assay: Antiproliferative activity against human HCT-15 cells assessed as cell growth inhibition at 10 uM incubated for 48 hrs by sulforhodamine B assay relative to control; format: functional; outline: as §1
[36] = tested on: UACC-62; assay: Antiproliferative activity against human UACC-62 cells assessed as cell growth inhibition at 10 uM incubated for 48 hrs by sulforhodamine B assay relative to control; format: functional; outline: as §2
[37] = tested on: CCRF-CEM; assay: Antiproliferative activity against human CCRF-CEM cells assessed as cell growth inhibition at 10 uM incubated for 48 hrs by sulforhodamine B assay relative to control; format: functional; outline: as §3
[38] = tested on: HT-29; assay: Antiproliferative activity against human HT-29 cells assessed as cell growth inhibition at 10 uM incubated for 48 hrs by sulforhodamine B assay relative to control; format: functional; outline: as §2
[39] = tested on: IGROV-1; assay: Antiproliferative activity against human IGROV-1 cells assessed as cell growth inhibition at 10 uM incubated for 48 hrs by sulforhodamine B assay relative to control; format: functional; outline: as §2
[40] = tested on: NCI/ADR-RES; assay: Antiproliferative activity against human NCI/ADR-RES cells assessed as cell growth inhibition at 10 uM incubated for 48 hrs by sulforhodamine B assay relative to control; format: functional; outline: as §2
[41] = tested on: SK-MEL-2; assay: Antiproliferative activity against human SK-MEL-2 cells assessed as cell growth inhibition at 10 uM incubated for 48 hrs by sulforhodamine B assay relative to control; format: functional; outline: as §2

CC(=O)c1ccc(-c2cn3ccnc3c(-c3ccc4ncn(C5CCCCC5)c4c3)n2)cc1
inhibition at 10 µM [1]: 25% | inhibition at 10 µM [2]: 1.19% | inhibition at 10 µM [3]: 9.6% | inhibition at 10 µM [4]: 6.34% | inhibition at 10 µM [5]: 14.5% | inhibition at 10 µM [6]: 7.41% | inhibition at 10 µM [7]: 5.01% | inhibition at 10 µM [8]: 7.65% | inhibition at 10 µM [9]: 23.1% | inhibition at 10 µM [10]: 3.01% | inhibition at 10 µM [11]: 24.8% | inhibition at 10 µM [12]: 2.65% | inhibition at 10 µM [13]: 0.73% | inhibition at 10 µM [14]: 23.6% | inhibition at 10 µM [15]: 17.9% | inhibition at 10 µM [16]: 2.82% | inhibition at 10 µM [17]: 15.8% | inhibition at 10 µM [18]: 11.7% | inhibition at 10 µM [19]: 8.6% | inhibition at 10 µM [20]: 20.8% | inhibition at 10 µM [21]: 10.4% | inhibition at 10 µM [22]: 3.96% | inhibition at 10 µM [23]: 6% | inhibition at 10 µM [24]: 4.68% | logD at 1.417 h [25]: 2.06 | inhibition at 10 µM [26]: 54.4% | inhibition at 10 µM [27]: 7.12% | inhibition at 10 µM [28]: 4.32% | inhibition at 10 µM [29]: 6.38% | inhibition at 10 µM [30]: 12% | inhibition at 10 µM [31]: 14.3% | inhibition at 10 µM [32]: 6.33% | inhibition at 10 µM [33]: 3.43% | inhibition at 10 µM [34]: 3.02% | inhibition at 10 µM [35]: 18.8% | inhibition at 10 µM [36]: 18.5% | inhibition at 10 µM [37]: 1.1% | inhibition at 10 µM [38]: 9.2% | inhibition at 10 µM [39]: 19.1% | inhibition at 10 µM [40]: 4.17% | inhibition at 10 µM [41]: 0.58%
